Screens as filed in PubChem BioAssay.
p-CIP stab down – compounds decreasing mouse p/CIP protein stability; AID 1984; 290,000 tested, 0.01% active; F442A p/CIP-EGFP cells, EGFP fluorescence, 16 h; decrease of EGFP signal, % at 10 µM;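 active means EGFP signal decrease of at least 30% at 10 µM or well 3 SD below plate mean, unless failing retest; inactive means the rest, including hits failing retest or dose response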
UBC13 inh – blocks human UBC13 polyubiquitin chain formation. AID 485273. P61088. 330,000 tested, 0.47% active. TR-FRET. inhibition, % at 20 µM; in the data active means inhibition above about 45%, passing the limit was not always enough
PP1 counter – PP1-alpha (human) inhibition in PP5 counter-screen; purified PP1alpha, OMFP fluorescence; P62136; inhibition, % at 6.7 µM; 320,000 tested, 0.9% active;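 active means inhibition above the mean inhibition of all tested compounds plus 3 SD, computed separately for each screening campaign, cut at about 15% in these data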
AI-2 QS mod – modulators of Vibrio harveyi AI-2 quorum sensing system | 300,000 tested, 0.4% active | activity change, % at 7.5 µM | AID 2094 | Vibrio harveyi JMH597 AI-2 luminescence/OD600 ratio, 9 h; hits give low values; strain lacks LuxN and CqsS sensors; 0 = neutral-control median; in the data active means activity change below about -75%, passing the limit was not always enough;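 further: luminescence divided by OD600 gain over 9 h not by final OD600 alone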
T cruzi inh – blocks replication of Trypanosoma cruzi. T. cruzi beta-gal in NIH3T3, luminescence, 90 h. inhibition, % (no concentration beside the values). 300,000 tested, 1.4% active. AID 1885;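 active means mean inhibition across valid replicates above about 55%, limit read from the data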;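 further: signal also drops with host cell toxicity which is not excluded here; 0% = plate median of DMSO wells and 100% = zero luminescence signal; higher percent means less beta-gal luminescence so fewer parasites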
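System: Mouse NIH/3T3 fibroblasts infected with β-gal-expressing T. cruzi Tulahuen C4 | Quantity: NIH/3T3 cells, 5,000 per well | Reagent: 5000 reporter trypomastigotes per well | Dosing: Compound pinned at 50 nL/well, DMSO | Schedule: 3 h host attachment, then at least 90 h co-culture | Detection: GalScreen luminescence, 60 min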
* hit, by the source's call; ? = inconclusive; nt = no result given. Only some compounds are listed: those with a hit (about 2.8% of all), similar ones and a draw of the others.

SMILES	p-CIP stab down	UBC13 inh	PP1 counter	AI-2 QS mod	T cruzi inh
O=C(CCC1CCCC1)Nc1cc(C(F)(F)F)ccc1N1CCOCC1	nt	4	17*	1	18
NC[C@H](Cc1ccccc1)NCCCCC1CCCCC1	nt	36	1	nt	nt
CCOc1cc(N(CC)CC)ccc1/C=C(/C#N)c1nc2ccccc2[nH]1	-610	-312	-1	15	?
Cc1cccc(CN2CCN(CCCc3ccccc3)CC2)c1	-4	0	-2	27	63*
C/C(=N\NC(=O)CNC(=O)C1COc2ccccc2O1)c1ccc(Cl)cc1 (stereo unspecified)	6	19	3	19	24
Cc1ccc(Nc2nc(N)nc(CSc3nnnn3-c3ccccc3)n2)cc1	-4	11	16*	21	-9
COc1ccc2[nH]c(CN3CCN(CCC(C)C)C(CCO)C3)c(C)c2c1 (stereo unspecified)	2	9	-4	-6	61*
C=CCN(C(=O)CSC1=NC(=O)CN1C(C)=O)c1nc(C)c(-c2ccccc2)s1	7	10	-6	10	70*
O=C(Nc1nc2c(s1)CN(Cc1ccccc1)CC2)c1cccc(S(=O)(=O)N2CCc3ccccc32)c1	-7	-12	12	15	30
COc1ccc([N+](=O)[O-])cc1NC(=O)CS(=O)(=O)c1ccc(C)cc1	-3	-6	-1	2	-17
COc1ccccc1CNC(=O)COc1cccnc1[N+](=O)[O-]	-14	-6	-4	19	8
CN1CCN(CC(C)(C)NS(=O)(=O)c2ccc(Cl)cc2)CC1	-5	-2	-1	11	70*
Cc1cccc(NC(=O)CSc2nc3ccccc3c(=O)n2C)c1	-22	-5	-6	52	14
c1ccc(COc2ccc(OCCCn3cncn3)cc2)cc1	-9	-3	-2	-3	5
COc1ccc(OC)c(C2C=C(C34CC5CC(CC(C5)C3)C4)NC(=S)N2)c1 (stereo unspecified)	-6	1	7	15	65*
CCc1ccccc1NC(=O)CCC(=O)OCC(=O)c1ccc(-c2ccccc2)cc1	5	-5	17*	11	-17
O=C1COc2ccc(C(=O)COC(=O)c3ccc(S(=O)(=O)C(F)F)cc3)cc2N1	nt	1	-3	-94*	-9
O=C(NCC1CCCN(Cc2ccccc2F)C1)c1cccc(C(F)(F)F)c1 (stereo unspecified)	1	3	2	38	66*
COc1cc(OC)cc(-c2cc3nc4c(c(N5CCN(c6ncccn6)CC5)n3n2)CCCC4)c1	-9	13	-2	17	60*
CC(=O)NCc1ccc(C(=O)CCl)s1	-11	-4	10	32	56*
COc1cccc(CN2CCC(n3nccc3NC(=O)CCCc3ccccc3)CC2)c1	8	-4	-4	-81*	31
O=C1CC(c2ccc(O)c(O)c2)Oc2cc(O)cc(O)c21 (stereo unspecified)	-4	16	16*	21	-37
COc1ccc(Cl)cc1NC(=O)CN(C)C(=O)c1cc2c(s1)CCCC2	nt	3	nt	nt	nt
CC(=O)c1ccc(N/C=C/C(=O)c2ccc(Br)cc2)cc1	-11	0	-4	15	6
CCN(Cc1cc2cc(C)ccc2[nH]c1=O)C(=O)c1cccc([N+](=O)[O-])c1	-4	-2	2	19	-15
SMILES	p-CIP stab down	UBC13 inh	PP1 counter	AI-2 QS mod	T cruzi inh
O=C(/C=C/c1c(F)cccc1Cl)NCc1ccc2c(c1)OCO2	-4	2	0	?	5
COC(=O)c1ccc2c(c1)C(C)(C)C(/C=C/c1ccc(O)cc1)=[N+]2C	-19	-165	17*	8	52
CCS(=O)(=O)N1CCN(c2ccc(C(=O)NC3C4CC5CC(C4)CC3C5)cc2[N+](=O)[O-])CC1 (stereo unspecified)	-14	-6	-2	7	68*
COc1ccc(CCC(=O)Nc2cccc(S(=O)(=O)N3CCOCC3)c2)cc1OC	nt	-2	nt	nt	nt
CN(C)CCn1c(N)nc2ccccc21	9	-5	2	9	-3
NC(=O)c1nsc(C(=O)N(c2cccc(F)c2)C(C(=O)NCC2CCCO2)c2ccc3ncccc3c2)c1N (stereo unspecified)	-7	33	-1	11	-22
